Experiments:
[1] = tested on: HEK293 cells overexpressing SIRT2; test: Cellular NAD+ measurement; assay type: cell-based, human; details: 40 nM, 6 h, vs control cells
Summary of the method: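 SIRT2-overexpressing HEK293 cells got 0 or 40 nM NAMPT inhibitor for 6 h, then were harvested, rinsed and resuspended in fresh medium. Pellets were extracted with ice-cold 7% perchloric acid through three vortex (30 s) and ice sonication (5 min) cycles. Extracts were centrifuged 3 min at RT, and supernatant was neutralised to pH 7 with NaOH and phosphate buffer. NAD⁺ was quantified by cycling assay.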

HEK293 cells = test: Viability testing using trypan blue; assay type: cell-based, human; details: 40 nM, 6 h
Summary of the method: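 HEK293 cells received 0 or 40 nM NAMPT inhibitor for 6 h, then were harvested, rinsed and resuspended in fresh medium. An aliquot of the suspension was scored for viability by trypan blue exclusion.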

[2] = target: T1, SIRT2 in SIRT2 overexpressing HEK293 cells (Homo sapiens, UniProt Q8IXJ6); test: In situ labeling of SIRT2 with activity-based probe; assay type: cell-based; details: cells treated with FK866 6 h, then 10 μM probe 1; compared to control cells
T1 sequence (Q8IXJ6 1-389): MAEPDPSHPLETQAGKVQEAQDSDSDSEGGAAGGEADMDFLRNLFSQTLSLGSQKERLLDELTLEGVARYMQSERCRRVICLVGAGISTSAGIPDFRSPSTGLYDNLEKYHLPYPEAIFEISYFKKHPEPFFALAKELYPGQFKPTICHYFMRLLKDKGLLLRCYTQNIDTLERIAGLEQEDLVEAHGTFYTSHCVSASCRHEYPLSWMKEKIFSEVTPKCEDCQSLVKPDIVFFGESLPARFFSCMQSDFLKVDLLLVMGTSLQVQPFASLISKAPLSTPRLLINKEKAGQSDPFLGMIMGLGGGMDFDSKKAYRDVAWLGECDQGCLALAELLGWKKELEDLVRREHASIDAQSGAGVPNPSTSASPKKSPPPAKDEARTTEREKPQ
Summary of the method: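 SIRT2-overexpressing HEK293 cells were treated with or without NAMPT inhibitor for 6 h, rinsed three times, and given fresh medium with 10 μM probe. Live cells were irradiated at 365 nm on ice for 1 h, then harvested and lysed. Lysate was click-conjugated to azide-fluor 545, resolved by SDS-PAGE and scanned for fluorescence. SIRT2 protein level was checked by Western blot.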

O=C(/C=C/c1cccnc1)NCCCCC1CCN(C(=O)c2ccccc2)CC1 [FK866]
NAD+ depletion [1]: 60%
loss of viability (HEK293 cells): negligible loss of viability
in situ labeling intensity of SIRT2 by probe 1 [2]: decreased labeling intensity
